Each structure is given as a SMILES string. Calls of active or inactive are those of the source. The calls are words filed in the database; no cut-off is given here.

Among the data in ChEMBL document CHEMBL1158351, “Studies on chemical structure modification and biology of a natural product, gambogic acid (I): Synthesis and biological evaluation of oxidized analogues of gambogic acid” (Eur J Med Chem, 2009) are IC50, Activity and Ratio values, retold here.

Test [1] concerns SK-OV-3. Nature of the test: Cytotoxicity against human SKOV3 cells after 48 hrs by MTT assay. The note with it: SK-OV-3, 48 h. Format: functional, cell-based. Summed up:
(§1)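 Cells in RPMI-1640 with 10% heat-inactivated calf serum, penicillin/streptomycin, 5% CO2, 37 °C. Seeded at 5×10³ per well and exposed to six concentrations of 0.01–1000 for 48 h. Then 0.5% MTT for 4 h at 37 °C, formazan dissolved in DMSO, absorbance read at 570 nm. Inhibition calculated as (1 − treated/control absorbance)×100. IC50 is the concentration giving 50% inhibition; mean ± SD of three observations.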
For orientation: Formazan colour is commonly taken as a measure of viable cells.

Test [2] concerns Bel-7402. Nature of the test: Cytotoxicity against human Bel7402 cells after 48 hrs by MTT assay. It counts as functional, cell-based. The note with it: Bel-7402, 48 h. Summed up:
as §1

Test [3] relates to HT-29. Nature of the test: Cytotoxicity against human HT-29 cells after 48 hrs by MTT assay. Format: functional, cell-based. The conditions noted are these: HT-29, 48 h. The essentials:
as §1

Test [4] deals with BGC-823. Nature of the test: Cytotoxicity against human BGC823 cells after 48 hrs by MTT assay. Format: functional, cell-based. The conditions noted are these: BGC-823, 48 h. Summed up:
as §1

The test system of test [5] is A549. Nature of the test: Cytotoxicity against human A549 cells after 48 hrs by MTT assay. Format: functional, cell-based. The conditions noted are these: A549, 48 h. The essentials:
as §1

Test [6] deals with HepG2. Nature of the test: Induction of apoptosis in human HepG2 cells assessed nonviable necrotic cells at 2 uM after 20 hrs using FITC-conjugated annexin V and propidium iodide staining by FACS analysis. Format: functional. The essentials: (§2)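 HepG2 cells in flasks treated for 20 h, then 1×10⁶ cells harvested, washed and resuspended in PBS. Stained with FITC-Annexin V and PI kit per kit instructions and analysed by flow cytometry. Quadrants: Annexin−/PI− viable, Annexin+/PI− early apoptotic, upper right necrotic/late apoptotic.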
For orientation: A flow cytometer gives signals particle by particle.

The subject of test [7] is HepG2. Nature of the test: Induction of apoptosis in human HepG2 cells assessed viable cells at 6 uM after 20 hrs using FITC-conjugated annexin V and propidium iodide staining by FACS analysis. It counts as functional. The essentials:
as §2

Test [8] has as its system HepG2. Nature of the test: Induction of apoptosis in human HepG2 cells assessed viable cells at 2 uM after 20 hrs using FITC-conjugated annexin V and propidium iodide staining by FACS analysis. It counts as functional. Summed up:
as §2

Test [9] deals with HepG2. Nature of the test: Induction of early apoptosis in human HepG2 cells assessed as presence of congregated chromatin and nucleolus pyknosis at 2 uM after 18 hrs using AOEB staining by fluorescence microscopy. Format: functional, cell-based. Summed up:
(§3)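 HepG2 cells treated for 18 h, fixed in 4% paraformaldehyde for 20 min, and permeabilized in 0.1% Triton for 20 min. Stained with acridine orange/ethidium bromide in PBS for 5 min. Viewed by fluorescence microscopy at 490 nm excitation. Green AO with condensed chromatin scored as early apoptotic; uniform red EB scored as dead.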

The test system of test [10] is HepG2. Nature of the test: Induction of apoptosis in human HepG2 cells assessed early apoptotic cells at 1 uM after 20 hrs using FITC-conjugated annexin V and propidium iodide staining by FACS analysis. Format: functional. The essentials:
as §2

Test [11] deals with HepG2. Nature of the test: Induction of apoptosis in human HepG2 cells assessed as morphological changes at 3 uM after 20 hrs using DAPI staining by fluorescence microscopy. It counts as functional, cell-based. The essentials:
(§4)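 Mid-log HepG2 cultures in RPMI-1640 treated for 20 h, then morphology checked by inverted light microscopy. Floating and attached cells collected with EDTA/trypsin, fixed in ice-cold 4% paraformaldehyde for 20 min, and permeabilized with 0.3% Triton X-100. Stained with DAPI and viewed by fluorescence microscopy at 340 nm excitation.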

Test [12] deals with HepG2. Nature of the test: Induction of apoptosis in human HepG2 cells assessed as ratio of Bcl-2 to Bax protein expression at 1 uM after 20 hrs by SDS-PAGE. Format: functional. The essentials:
(§5)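 HepG2 cells treated for 20 h, then lysed in Tris-Cl pH 6.8 buffer with 4% SDS, 20% glycerol, 200 mM β-mercaptoethanol, PMSF and aprotinin. Protein measured by Bradford at 595 nm and resolved on 10% SDS-PAGE, then transferred to PVDF membrane. Probed overnight at 4 °C with anti-Bcl-2, anti-Bax and anti-actin primaries, then 1 h with IRDye800 secondaries. Bcl-2/Bax ratio derived from band quantitation.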

The subject of test [13] is HepG2. Nature of the test: Induction of apoptosis in human HepG2 cells assessed early apoptotic cells at 6 uM after 20 hrs using FITC-conjugated annexin V and propidium iodide staining by FACS analysis. Format: functional. The essentials: as §2
For test [14], the system named is HepG2. Nature of the test: Induction of apoptosis in human HepG2 cells assessed nonviable necrotic cells at 1 uM after 20 hrs using FITC-conjugated annexin V and propidium iodide staining by FACS analysis. Format: functional. The essentials: as §2
Test [15] concerns HepG2. Nature of the test: Induction of apoptosis in human HepG2 cells assessed as inhibition of cell viability after 24 hrs by MTT assay. Format: functional, cell-based. The essentials: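 Medium then removed and MTT added; after 4 h the supernatant was discarded and DMSO added. Absorbance read at 570 nm. Mean ± SD, n = 3; IC50 calculated from the concentration–response.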

Test [16] has as its system HepG2. Nature of the test: Induction of apoptosis in human HepG2 cells assessed late apoptotic cells at 2 uM after 20 hrs using FITC-conjugated annexin V and propidium iodide staining by FACS analysis. Format: functional. Summed up: as §2
The subject of test [17] is HepG2. Nature of the test: Induction of early apoptosis in human HepG2 cells assessed as presence of congregated chromatin and nucleolus pyknosis at 1 uM after 18 hrs using AOEB staining by fluorescence microscopy. Format: functional, cell-based. The essentials: as §3
For test [18], the system named is HepG2. Nature of the test: Induction of apoptosis in human HepG2 cells assessed as decrease in Bcl-2 protein expression at 2 uM after 20 hrs by SDS-PAGE. Format: functional, cell-based. Summed up:
as §5

Test [19] has as its system HepG2. Nature of the test: Induction of apoptosis in human HepG2 cells assessed nonviable necrotic cells at 6 uM after 20 hrs using FITC-conjugated annexin V and propidium iodide staining by FACS analysis. Format: functional. The essentials: as §2
Test [20] has as its system HepG2. Nature of the test: Induction of apoptosis in human HepG2 cells assessed late apoptotic cells at 1 uM after 20 hrs using FITC-conjugated annexin V and propidium iodide staining by FACS analysis. Format: functional. The essentials: as §2
The subject of test [21] is HepG2. Nature of the test: Induction of apoptosis in human HepG2 cells assessed as ratio of Bcl-2 to Bax protein expression at 2 uM after 20 hrs by SDS-PAGE. It counts as functional. The essentials: as §5
Test [22] has as its system HepG2. Nature of the test: Induction of early apoptosis in human HepG2 cells assessed as presence of congregated chromatin and nucleolus pyknosis at 3 uM after 18 hrs using AOEB staining by fluorescence microscopy. Format: functional, cell-based. Summed up:
as §3

Test [23] relates to HepG2. Nature of the test: Induction of apoptosis in human HepG2 cells assessed as morphological changes at 2 uM after 20 hrs using DAPI staining by fluorescence microscopy. It counts as functional, cell-based. Summed up: as §4
In test [24] the test system is HepG2. Nature of the test: Induction of apoptosis in human HepG2 cells assessed as morphological changes at 1 uM after 20 hrs using DAPI staining by fluorescence microscopy. Format: functional, cell-based. Summed up: as §4
Test [25] relates to HepG2. Nature of the test: Induction of apoptosis in human HepG2 cells assessed viable cells at 1 uM after 20 hrs using FITC-conjugated annexin V and propidium iodide staining by FACS analysis. Format: functional. The essentials: as §2
Test [26] has as its system HepG2. Nature of the test: Induction of apoptosis in human HepG2 cells assessed late apoptotic cells at 6 uM after 20 hrs using FITC-conjugated annexin V and propidium iodide staining by FACS analysis. Format: functional. The essentials:
as §2

Test [27] relates to HepG2. Nature of the test: Induction of apoptosis in human HepG2 cells assessed early apoptotic cells at 2 uM after 20 hrs using FITC-conjugated annexin V and propidium iodide staining by FACS analysis. Format: functional. The essentials:
as §2

Test [28] deals with HepG2. Nature of the test: Induction of apoptosis in human HepG2 cells assessed as ratio of Bcl-2 to Bax protein expression at 6 uM after 20 hrs by SDS-PAGE. Format: functional. The essentials: as §5
The test system of test [29] is HepG2. Nature of the test: Induction of apoptosis in human HepG2 cells assessed as decrease in Bcl-2 protein expression at 1 uM after 20 hrs by SDS-PAGE. It counts as functional, cell-based. The essentials: as §5
The subject of test [30] is HepG2. Nature of the test: Induction of apoptosis in human HepG2 cells assessed as decrease in Bcl-2 protein expression at 6 uM after 20 hrs by SDS-PAGE. It counts as functional, cell-based. Summed up: as §5

A word on the IC50: it is the concentration at which inhibition is half-maximal. Turning to `COC(=O)/C(C)=C\C[C@@]12OC(C)(C)[C@@H]3C[C@@H](C=C4C(=O)c5c(OC)c6c(c(CC=C(C)C)c5O[C@]431)O[C@](C)(CC/C=C(\C)COC(C)=O)C=C6)C2=O`, the IC50 in [1] amounted to 15.8 µM; in test [2], 3.6 µM; in test [3], 2.41 µM; in test [4] it was 1.42 µM; in [5], 5.25 µM.

Consider `COC(=O)/C(C)=C\C[C@@]12OC(C)(C)[C@@H]3C[C@@H](C=C4C(=O)c5c(OC)c6c(c(CC7OC7(C)C)c5O[C@]431)O[C@](C)(CCC1OC1(C)C)C=C6)C2=O` (stereo partly specified), for which the IC50 in test [1] came out at 1.8 µM; in test [2], 1.66 µM; in [3], 1.86 µM; in [4], 3.21 µM; in test [5] it was 3.61 µM.

In the case of `CC(C)=CCC[C@]1(C)C=Cc2c(O)c3c(c(CC=C(C)C)c2O1)O[C@]12[C@H]4C[C@H](C(=O)[C@]1(C/C=C(/C)C(=O)O)OC4(C)C)C(O)C2(O)C3=O` (stereo partly specified), the IC50 stood at 6 µM in test [1]; 33.1 µM in test [2]; 34.7 µM in test [3]; 29.9 µM in test [4]; 74.2 µM in [5].

In the case of `CC(C)=CCC[C@]1(C)C=Cc2c(O)c3c(c(C/C=C(\C)CO)c2O1)O[C@]12C(=C[C@@H]4C[C@H]1C(C)(C)O[C@@]2(C/C=C(/C)C(=O)O)C4=O)C3=O`, the half-inhibitory concentration (IC50) in test [1] came to 1.61 µM; in test [2], 4.01 µM; in test [3], 2.66 µM; in test [4] it was 4.89 µM; in test [5], 5.87 µM.

Turning to `COC(=O)/C(C)=C\C[C@@]12OC(C)(C)[C@@H]3C[C@@H](C=C4C(=O)c5c(OC)c6c(c(CC=C(C)C)c5O[C@]431)O[C@](C)(CC/C=C(\C)CO)C=C6)C2=O`, the Activity in test [6] is given as 0.2%; in [7] it was 72.7%; in test [8], 92.3%; in [10], 4%; in [13], 12.9%; in [14], 0.2%. Moreover, the Activity entry in test [15] is “Dose-dependent effect”; in [16], 2.5%; in test [19] it was 0.9%; in test [20] it was 3.5%; in [25] it was 92.3%; in test [26], 13.5%. In addition, the Activity in test [27] is given as 5%. Moreover, the outcome in [9], in test [11], in test [17], in test [18], in [22] and in test [23] was Active. The result in test [24], in test [29] and in test [30] was Active. For the same compound, the Ratio is 0.476 in [12], 0.478 in test [21] and 0.251 in [28]. Also, the half-inhibitory concentration (IC50) turned out to be 1.28 µM in test [1]; 0.96 µM in [2]; 2.35 µM in test [15] (HepG2, 24 h); 0.89 µM in [3]; 0.84 µM in [4]; 4.38 µM in [5].

As for `COC(=O)/C(C)=C\C[C@@]12OC(C)(C)[C@@H]3C[C@@H](C=C4C(=O)c5c(OC)c6c(c(CC=C(C)C)c5O[C@]431)O[C@](C)(CC[C@H](O)C(C)(C)O)C=C6)C2=O`, the 50% inhibitory concentration (IC50) turned out to be 3.23 µM in test [1]; 3.65 µM in test [2]; 3.75 µM in test [3]; 3.46 µM in [4]; 5.86 µM in test [5].
